Most compounds without a hit are left out; they make up all but 12% or so of the library.
PKD1 kinase inh = blocks activity of human protein kinase D1; Q15139; inhibition, % (test concentration not listed); actives 0.056% (n = 200,000); PKD1 kinase fluorescence polarization assay
Rad51 HR inh = blocks human Rad51 in homologous recombination; inhibition, % at 10 µM; Q06609; actives 0.085% (n = 200,000); hRad51 DNA strand exchange, fluorescence dequenching;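 active = inhibition above 40% at the single screening dose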
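material = hRad51 filaments on single-stranded DNA | timing = filaments 15 min 37 °C, then compound 30 min | signal = FRET fluorescence dequenching, excitation 485 nm, emission 520 nm | benchmarks = control wells and blank wells on each plate | evaluation = percent inhibition relative to plate controls and blanks | compound = 10 µM final, single point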
L major viab = Leishmania major promastigote growth inhibition. Leishmania major promastigotes, resazurin fluorescence viability. inhibition, % at 10 µM. actives 9% (n = 200,000). AID 1063;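 note: promastigotes grown with compound for 44 hours at 28 °C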
CHOP inhibitor = inhibitors of CHOP induction in ER stress response. CHO-K1 CHOP-promoter luciferase, tunicamycin-induced, 15-18 h. actives 3.8% (n = 220,000). inhibition, % at 10 µM;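 active = compounds that reduced the stress-induced luciferase reporter signal by more than about 70% of percent inhibition, limit read from the data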
Wee1 stabilizer = human Wee1 degradation inhibition, primary screen. P30291. HeLa Luc-Wee1K328M stability, luciferase luminescence; 100% = proteasome inhibitor MG132 effect. reporter increase, % at 5 µM. actives 1.2% (n = 220,000);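 active = activation above the mean of all tested compounds plus 3 SD, set per screening run, cut at about 8.8% in these data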;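 note: cells exposed to compound for 20 h before luminescence read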
Target sequence (P30291 whole entry K328M): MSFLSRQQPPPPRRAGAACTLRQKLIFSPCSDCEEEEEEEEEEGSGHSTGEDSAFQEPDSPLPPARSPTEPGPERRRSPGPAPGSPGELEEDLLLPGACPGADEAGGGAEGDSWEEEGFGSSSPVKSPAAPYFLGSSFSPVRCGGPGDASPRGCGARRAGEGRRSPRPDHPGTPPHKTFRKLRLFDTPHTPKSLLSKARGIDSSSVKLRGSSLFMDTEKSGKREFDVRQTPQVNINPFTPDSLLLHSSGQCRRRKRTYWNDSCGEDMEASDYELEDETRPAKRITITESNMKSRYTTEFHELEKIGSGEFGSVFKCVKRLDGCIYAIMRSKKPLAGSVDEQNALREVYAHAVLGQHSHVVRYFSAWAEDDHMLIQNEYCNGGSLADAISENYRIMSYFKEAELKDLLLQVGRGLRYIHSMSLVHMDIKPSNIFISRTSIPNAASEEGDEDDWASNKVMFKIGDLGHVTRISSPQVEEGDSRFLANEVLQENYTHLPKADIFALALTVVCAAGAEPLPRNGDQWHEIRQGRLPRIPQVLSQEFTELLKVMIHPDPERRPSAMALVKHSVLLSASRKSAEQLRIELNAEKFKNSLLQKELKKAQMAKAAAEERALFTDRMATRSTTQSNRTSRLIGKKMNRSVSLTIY
Arbovirus anti = arbovirus infection inhibition | arbovirus infection cell-based antiviral screen | inhibition, % at 10 µM | actives 0.37% (n = 200,000); in the data active = inhibition above about 30%
Of the large screens only hits and unclear results are named; the others gave an inactive call; ! = not active in a repeat. Cut-off read from the data, not from the text of the source, unless noted: active = inhibition above about 50%; inactive = the rest.

Cc1cnc(C(=O)Nc2nnc(SCc3c(Cl)cccc3Cl)s2)cn1	L major viab 55.6
COc1ccc(C2NCCc3c2[nH]c2ccccc32)cc1COc1ccc(F)cc1 (stereo not drawn)	L major viab 100, CHOP inhibitor 75 (no result: Rad51 HR inh)
CC(NC(=O)c1ccc2c(c1)OCO2)C(c1cccs1)N1CCN(c2ccccc2)CC1 (stereo not drawn)	none (no result: PKD1 kinase inh, Rad51 HR inh, L major viab, Arbovirus anti)
CCN(CC)S(=O)(=O)c1ccc(N/N=C(\C)c2ccc3c(c2)OCO3)c([N+](=O)[O-])c1	CHOP inhibitor 92
Cc1ccc2cc3cc(C(=O)NCc4ccc5c(c4)OCO5)oc3nc2c1	none (no result: Rad51 HR inh)
Nc1nc(SCC(=O)Nc2ccc(S(N)(=O)=O)cc2)n[nH]1	none
C(#Cc1ccccc1)C[N+]1(CC#Cc2cccc3ccccc23)CCCC1	L major viab 100.5
Cc1cccc(NC(=S)NCCC(c2ccccc2)c2ccccc2)c1	L major viab 97
COc1ccc(-n2c(COc3ccc(C)cc3)nnc2SCc2ccc(C#N)cc2)cc1	L major viab 68
COc1ccc(NS(=O)(=O)c2cc(NC(=O)c3cccs3)ccc2N2CCCC2)cc1	none (no result: Rad51 HR inh)
Cn1ncc([N+](=O)[O-])c1C(=O)N/N=C/c1cccc([N+](=O)[O-])c1	none
Cc1ccc(Nc2nc3ccccc3[nH]2)nc1	L major viab 101
O=C(COC(=O)c1cc(Br)ccc1Cl)NC(=O)NCc1ccccc1	none
COc1cc(C(=O)N[C@H](C(=O)NC(C)C23CC4CC(CC(C4)C2)C3)C(C)C)cc(OC)c1OC (stereo partly drawn)	CHOP inhibitor 75
O=C(Nc1cccc(O)c1)c1ccccc1	L major viab 62
N#Cc1ncc(-c2ccc3c(c2)OCCOCCOCCOCCOCCO3)nc1C#N	L major viab 96, CHOP inhibitor 106
COc1cccc(CNn2c(-c3cccc(C)c3)nc3ccccc3c2=O)c1O	L major viab 54
Nc1c(-c2ccc(Cl)cc2)cnn1-c1cccc([N+](=O)[O-])c1	CHOP inhibitor 78
CCOC(=O)NC(=O)c1cn(Nc2ccccc2)c(=O)[nH]c1=O	none (no result: PKD1 kinase inh, L major viab, Arbovirus anti)
COc1ccc(Nc2nccc(N(C)C)c2C#N)cc1	none (no result: Rad51 HR inh)
O=C1CC(N2CCC(c3nc4ccccc4o3)CC2)C(=O)N1c1ccc(Cl)c(C(F)(F)F)c1 (stereo not drawn)	CHOP inhibitor 86
N#Cc1c(Nc2ccccc2)sc(C(=O)c2ccc(F)cc2)c1N	L major viab 66
CCOC(=O)C1(Cc2ccccc2)CCN(Cc2ccon2)CC1	none
Cc1ccc(-c2oc3ccccc3c(=O)c2OCC(=O)O)cc1	none
Oc1ccc2ccccc2c1N=Nc1ccc(F)cc1	Wee1 stabilizer 22! (no result: PKD1 kinase inh, L major viab, Arbovirus anti)
COc1ccccc1NC(=O)Cn1nnc(-c2ccccc2NS(=O)(=O)c2ccccc2)n1	L major viab 51 (no result: Rad51 HR inh)
O=C(Nc1cc(Cl)cc(Cl)c1)N1CCCC1	none (no result: PKD1 kinase inh, Rad51 HR inh, L major viab, Arbovirus anti)
Cc1ccc(NC(=S)N(Cc2ccc(Cl)cc2)Cc2ccc(C(=O)O)cc2)cc1Cl	none
Cc1ccc2oc(=O)n(CCOc3ccccc3Cl)c2c1	CHOP inhibitor 93
O=C(COc1ccc(C(=O)Nc2ccc(Cl)cc2)cc1)NCc1ccccc1	CHOP inhibitor 77.5 (no result: Rad51 HR inh)
CCOP(=O)(OCC)C(C)(C)NC(=O)Nc1ccc(Cl)c(Cl)c1	none (no result: PKD1 kinase inh, Rad51 HR inh, L major viab, Arbovirus anti)
Cc1cccc(CN2CCCC(C(=O)c3ccc4c5c(cccc35)CC4)C2)n1 (stereo not drawn)	L major viab 53
CC(C)OC(=O)/C(C#N)=C/c1c[nH]c2ccccc12	none
O=C(NC(=S)Nc1ccc(CN2CCCCC2)cc1)c1ccco1	none
CCOc1cc(CNCCCN2CCOCC2)cc(Br)c1OCc1ccccc1Cl	L major viab 100.5
COc1ccc(/C=C(\C#N)C(=O)OCC(=O)Nc2ccc(C(C)(C)C)cc2)cc1	none
O=C(C1CCN(S(=O)(=O)N2CCC3(CC2)OCCO3)CC1)N1CCc2ccccc2C1	none (no result: Rad51 HR inh)
O=C1/C(=C/Nc2ccc3c(c2)OCO3)CCc2ccccc21	CHOP inhibitor 77
CCOC(=O)c1cc(CC)sc1NC(=O)COC	none
COc1cc(OC)c(NC(=O)CCCn2c(=O)oc3ccccc32)cc1Cl	none
CCCC(=O)NC(c1cccs1)c1cc(Cl)c2cccnc2c1O (stereo not drawn)	L major viab 99, CHOP inhibitor 75 (no result: Rad51 HR inh)
COc1ccc(C(=O)Nc2ccc(NC(=O)c3cccs3)cc2)cc1Cl	none
O=S(=O)(/N=C(/Nc1ccccn1)c1ccc(Cl)cc1)c1ccc(Cl)cc1	none
Cc1ccc(NC(=S)N2CCC(N(C)CC3CCCO3)CC2)cc1C (stereo not drawn)	L major viab 86.5
Cc1ccc(CN2CCN(Cc3ccc4cc(F)ccc4n3)CC2CCO)o1 (stereo not drawn)	L major viab 79.9
Oc1c(CN2CCCCC2)cc(COCc2ccccc2)c2cccnc12	L major viab 100 (no result: CHOP inhibitor)
Cn1ncc([N+](=O)[O-])c1C(=O)Nc1ccc(-c2nc3ccccc3o2)cc1	none
Cc1ccc(C(=O)Nc2scc(-c3ccccc3)c2C(=O)O)o1	Arbovirus anti 62
CC1=C(C(=O)Nc2ccccc2)C(c2ccncc2)C(C#N)=C(SCC(=O)NC(C)C)N1 (stereo not drawn)	L major viab 89.0
Oc1ccc(Br)cc1/C=N/N1CCCCC1	L major viab 52
CCn1c(CN2CCN(Cc3ccc(C)cc3)C(CCO)C2)nc2ccccc21 (stereo not drawn)	none (no result: Rad51 HR inh)
N#Cc1c2c(c(NCCN3CCOCC3)n3c1nc1ccccc13)CCCC2	none
Cc1cc(C)n2nc(S(=O)(=O)NC(C)(C)C)nc2n1	none
O=C(NCc1ccco1)c1nn2c(C(F)(F)F)cc(-c3cccs3)nc2c1Br	L major viab 100
CN(C)c1ccc(-n2cccc2/C=C/[N+](=O)[O-])cc1	L major viab 97.2, CHOP inhibitor 92.0
CN(CCO)c1ccc(-c2nn(C)c(=O)c3ccccc23)cc1[N+](=O)[O-]	none (no result: PKD1 kinase inh, L major viab, Arbovirus anti)
CCOC(=O)c1sc2nc3c(SCCC(=O)O)cc(C(=O)c4cc(OC)ccc4O)cn3c(=O)c2c1C	CHOP inhibitor 102
COc1ccc(CCNC(=O)CC2SC(N)=NC2=O)cc1OC (stereo not drawn)	none
O=S(=O)(c1ccc(Cl)cc1)N1CCCC1c1nc(-c2ccc(Cl)cc2)no1 (stereo not drawn)	none
Cc1ccc(C)c(OCC(O)CN2CCN(CCN3C(=O)c4cccc5cccc(c45)C3=O)CC2)c1 (stereo not drawn)	L major viab 100
CCNc1nc2ccccc2[nH]1	Wee1 stabilizer 9.8
C=CC(c1ccccc1)C(C(=O)c1ccccc1)N(C)C (stereo not drawn)	none
CC(C)c1csc(CN2CCC(CO)(Cc3cccc(F)c3)CC2)n1	none
CC(C)c1[nH]nc2c1C(C(C)C)C(C#N)=C(N)O2 (stereo not drawn)	L major viab 69
Cc1nc2ccccc2c2c1C(=O)N(c1cccc(C(=O)O)c1)C2=O	none
Cc1c(/C=N/Nc2nc3ccccc3[nH]2)c2ccccc2n1C	none (no result: PKD1 kinase inh, L major viab, Arbovirus anti)

Screens from PubChem.
